Data on 96 compounds can be found in ChEMBL document CHEMBL4513216, “Probing the Open Global Health Chemical Diversity Library for Multistage-Active Starting Points for Next-Generation Antimalarials” (ACS Infect Dis, 2020).

The series is described as follows: Toxicity liver stage against HepG2, at 10uM. The class given is cell-based. Conditions: human, HepG2-A16-CD81EGFP cells; read-out: INHIBITION
More on the design: test concentration 10 uM, cell line HepG2-A16-CD81EGFP. Summed up:
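Uninfected HepG2-A16-CD81EGFP cells, 3 × 10^3 per well, 1536-well, plated on prespotted compound at 10 μM final, parasite-free screening media added to match infected plates; puromycin 10 μM positive, DMSO 0.5% negative; run in parallel with 48 h PbLuc assay at 37 °C, 5% CO2; viability by CellTiter-Glo luminescence, normalized to controls.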
With `O=C(NCCCn1cccn1)C1CCC(=O)N(CC2CCCCC2)C1` (stereo unspecified), the cytotoxicity at 10 µM is -0.312%. To `CC1(C)CC(=O)c2cnc3nc(N4CCOCC4)nc(O)c3c2C1` belongs 1.21%; to `CCS(=O)(=O)CC(C)NC(=O)N(C)Cc1cc(Cl)cn1C` (stereo unspecified), -1.04%; to `CCC(CC)c1cc(CNC(=O)N2CCC(CO)CC2)on1`, 3.76%.

On to `Cc1cccc(CNC2CC(=O)N(Cc3cccc(F)c3)C2)c1` (stereo unspecified), for which the cytotoxicity at 10 µM was found to be 1.22%. To `Cc1nc(CN2CCO[C@H]3[C@H](OCC(=O)N(C)C)CC[C@@H]32)cs1` belongs 0.129%; to `CCCc1ncc(CN(CCOC)Cc2cccs2)cn1`, -0.683%; to `COCc1c(Br)cccc1NC(=O)CC(F)(F)F`, 2.38%.

For `Cc1cccc(CN2C[C@H]3CC[C@@H](C2)N(Cc2c(C)noc2C)C3=O)n1`, the cytotoxicity at 10 µM is 0.296%. To `COc1cccc(CC(=O)N2CCc3nc(C(N)=O)sc3CC2)c1` belongs 9.94%; to `COCCc1noc(CN2CC(n3nc(C)cc3C)C2)n1`, -1.76%; to `CN(C)[C@H]1CN(C(=O)CCc2cccc(F)c2)C[C@@H]1C1CC1`, -1.1%. With `Cc1cnc(C)c(-c2cccc(-c3ccn(CCN4CCCC4)n3)c2)n1`, the cytotoxicity at 10 µM was -10.5%. Then `Cc1cc(S(=O)(=O)NCC(C)(C)N)c(F)cc1F`, with 3.8%. On to `c1cc(C2CCCN2CC2CC2)n[nH]1` (stereo unspecified), for which the cytotoxicity at 10 µM is -1.75%. To `O=C1NC2(CCN(C/C=C/c3ccccc3)CC2)CC1c1ccccc1` (stereo unspecified) belongs -47.1%; to `CC(C)(C)OC(=O)NC1CCC(NC(=O)c2ccc[nH]2)CC1` (stereo unspecified), -17.1%; to `c1cc2n(n1)CC(CNCc1ccc(OC3CCCCC3)nc1)CN2` (stereo unspecified), -8.49%. To `Fc1ccccc1CN1CCC[C@H](Cn2nnc(-c3cccs3)n2)C1` belongs -0.152%; to `O=C(c1cccs1)N1CCC(Cn2nc(-c3ccco3)ccc2=O)CC1`, -2.21%; to `O=C(N1CCOCC1)N1CCN(c2ccncc2Cl)CC1`, -4.79%. Then `Cc1ccc(C(=O)N2CC[C@]3(C[C@@H](OCc4ccccn4)CO3)C2)nc1`, with -74.6%; and `Cc1noc([C@@H]2C[C@H]3OCC[C@H]3N(S(=O)(=O)c3cccnc3)C2)n1`, with -12.5%.

Consider `CCc1ccc(C(COC)NC(=O)c2ccsc2)o1` (stereo unspecified), for which the cytotoxicity at 10 µM came out at 1.57%. Then `CNC(=O)C1(c2cnccn2)CCCN1C(=O)c1ccc(OC)cc1` (stereo unspecified), with -12.9%; and `CCCSc1ncc(Cl)c(C(=O)NC(CCSC)C(=O)O)n1` (stereo unspecified), with -6.44%; and `CCC(NCc1cc[nH]n1)c1nc(C(F)(F)F)cs1` (stereo unspecified), with 6.12%. Then `Cc1nc(C)n(CC2CN(c3ncccc3C#N)CCO2)n1` (stereo unspecified), with -10.1%; and `Cn1cccc1C(=O)N1CCC2(CC1)CC(N1CCOCC1)C2`, with -8.25%. To `COc1ccc(CN(C)c2nccc(-c3cn(C)nc3C)n2)cc1` belongs 13.6%; to `CN1C[C@@H](n2cnc(-c3ccccc3)c2-c2ccccn2)C[C@H]1C(=O)O`, 0.322%; to `CCOCC(=O)Nc1cccnc1-n1ccnc1C`, 3.62%.

With `CNc1ncc(C(=O)N2CCC3(CC2)Nc2ccccc2NC3=O)cn1`, the cytotoxicity at 10 µM was 1.02%. Then `O=C1CCC(CCC(=O)N2CCCC2c2nccs2)=NN1` (stereo unspecified), with 4.06%; and `Cc1cc(CN2CC[C@H]3C[C@H](c4nccs4)O[C@@H]3C2)no1`, with 3.22%. Regarding `CNc1cc(C)nc(C2CN(Cc3cc[nH]n3)CCO2)c1` (stereo unspecified), the cytotoxicity at 10 µM is -9.09%. As for `CN1CC(C(=O)N2CCC(Oc3ccccc3Cl)CC2)CC1=O` (stereo unspecified), the cytotoxicity at 10 µM amounted to 9.99%. Then `COc1cccc(COCC(=O)N2CCC(CC(N)=O)CC2)c1`, with -4.56%. As to `CO[C@H]1CCN(C(=O)c2ccsc2)[C@@H]2CN(CC3CC3)C[C@H]12`, the cytotoxicity at 10 µM is 1.64%. To `CN(Cc1nnc2n1CCC2)C(=O)c1ccc2c(c1)CCO2` belongs -9.33%; to `O=C(c1nc(=O)[nH][nH]1)N1CCC2(CCCCC2)C1`, 11.4%; to `COCc1nc(CNC(=O)C(C)n2ccnc2C(C)C)no1` (stereo unspecified), -0.376%. Then `CC(NC(=O)CN1C=Nc2ccccc2S1(=O)=O)C1CC1` (stereo unspecified), with 4.53%.

For the compound `COCC1c2nnn(C)c2CCN1C(=O)Cc1ccc2c(c1)OCO2` (stereo unspecified), the cytotoxicity at 10 µM is 9.46%. Then `Cc1ccc(CNc2n[nH]c(C)n2)cc1`, with -2.25%. Then `O=C1CC(c2ccc(O)cc2)c2sc(C(=O)O)c(-c3ccccc3)c2N1` (stereo unspecified), with -0.472%; and `O=C(c1cnco1)N1CCCC(Cc2nccs2)C1` (stereo unspecified), with 4.84%; and `CN1Cc2ccccc2CC2(CCN(C(=O)[C@H]3CCCO3)CC2)C1=O`, with -113%. Regarding `O=C(NCC1CC1)C1=NOC2(CCN(Cc3ccc4c(c3)OCO4)C2)C1` (stereo unspecified), the cytotoxicity at 10 µM is -12.1%. To `COCc1cc(CC2(NCc3ccccc3Cl)COC2)no1` belongs -9.09%; to `O=C(CCCc1ccc(Cl)cc1)N1CCC(c2nnc[nH]2)CC1`, 18.3%; to `Fc1ccc(Sc2ccccc2CNC2=NCCN2)cc1`, 18.9%. To `CC1(C)Cc2ccc(C(=O)NC3CCS(=O)(=O)C3)c(O)c2O1` (stereo unspecified) belongs 0.329%; to `CN(C)CCN1CCCC12CCCN(Cc1ccoc1)C2` (stereo unspecified), 7.88%. Then `C=Cn1ncc(CN2C[C@@H]3CCCN3C[C@@H]2Cc2ccccc2)c1C`, with -5.74%; and `N#Cc1cccc(CN2CCC3(CC2)CC(c2ccncc2)C(=O)N3)c1` (stereo unspecified), with 3.44%; and `Cc1cccc(-c2cccc(CC3(C(=O)O)CCOCC3)c2)c1`, with -25.7%. For the compound `CCCc1n[nH]c(C2CN(Cc3nnc(C4CCC4)o3)CCO2)n1` (stereo unspecified), the cytotoxicity at 10 µM is -2.42%.

On to `Cc1cnc(CNC(=O)C2CCOc3ccccc3C2)cn1` (stereo unspecified), for which the cytotoxicity at 10 µM was -2.21%. Take `CCN1CCN(C[C@@H]2CN(c3ncccc3C(F)(F)F)C[C@@H]2CO)CC1`: the cytotoxicity at 10 µM is -4.47%. Then `Cc1ncc(C(=O)N2CCCC2c2c(C)nn(C)c2C)s1` (stereo unspecified), with 1.51%; and `CCS(=O)(=O)NCCNCc1ccc(Cl)c2cccnc12`, with -0.969%.

For `CC(C)[C@@H]1CN(Cc2c[nH]nc2-c2ccc(F)cc2)C[C@H]1NS(C)(=O)=O`, the cytotoxicity at 10 µM was -0.882%. On to `O=c1[nH]c(-c2ccncc2)nc2c1CCN(S(=O)(=O)N1CCCC1)C2`, for which the cytotoxicity at 10 µM was 6.04%. Then `Cc1cccc(CN2Cc3[nH]nc(COCC4CC4)c3C2)n1`, with 3.79%. Turning to `Cc1nc(CN2Cc3nccn3CC(CN3CCOCC3)C2)cs1` (stereo unspecified), the cytotoxicity at 10 µM was 0.951%.

With `CCN(CC1CN(Cc2nccn2CC)CCO1)c1cccnn1` (stereo unspecified), the cytotoxicity at 10 µM was -0.31%. To `O=C1CC2(CCN(Cc3ccc(-c4ccccc4)s3)C2)C(=O)N1` (stereo unspecified) belongs -0.745%; to `Cc1cc(C)cc(NC(=O)c2cnc(N3CCN(C)CC3)nc2C)c1`, -15.5%; to `Cc1nc(CCCC(=O)Nc2cccc(N3CCNC3=O)c2)cs1`, -2.26%. To `Cc1nonc1C1CCCN1CCC(=O)N1CCc2ccccc2C1` (stereo unspecified) belongs -11.2%; to `Cc1ccc(-c2cn[nH]c2C2CCCN(c3nccc(N)n3)C2)cc1` (stereo unspecified), 15.6%. Then `CCCNC(=O)c1cccc(CNCc2csc(CC)n2)c1`, with -10.7%. `CSc1ccc(NC(=O)Nc2ccc3c(c2)N(S(C)(=O)=O)CC3)cc1`: the cytotoxicity at 10 µM amounted to 48.5%. Then `COCCNC(=O)c1sccc1N(C)S(=O)(=O)c1ccc(Cl)cc1`, with 6.33%; and `CNC(=O)CC1CC2(CCN(S(C)(=O)=O)CC2)c2ccccc21` (stereo unspecified), with 5.75%; and `Cc1noc(C)c1-c1cccc(CC2CCN(C(=O)CN)C2)n1` (stereo unspecified), with -3.36%. Then `NC(=O)CCNC(=O)Cc1cccc(I)c1`, with -1.08%; and `Cc1cc(F)ccc1N1CCCC(NC(=O)CCCn2ccnc2)C1` (stereo unspecified), with 3.45%; and `CN(C)CCN1CCOCC2(CCCN(C(=O)c3ccoc3)C2)C1` (stereo unspecified), with 4.87%.

Turning to `CCOC(=O)CCNC(=O)N1CCN(c2nc3ccccc3n2C)CC1`, the cytotoxicity at 10 µM came to 4.88%. Then `CC(Cn1cccn1)NC(=O)NCc1ccoc1` (stereo unspecified), with 8.59%.

Consider `CC(C)n1nc2c(cc1=O)CN(Cc1nc3ccccc3o1)CC2`, for which the cytotoxicity at 10 µM is -2.19%. To `Cc1cc(CNC(=O)C2CCCN2C(=O)OC(C)(C)C)no1` (stereo unspecified) belongs -4.12%; to `CCn1c(CN2CCCC2)nnc1C1CCN(Cc2cccnc2)CC1`, 3.33%. Consider `O=C(NCc1cc(N2CCOCC2)ncn1)c1cccc(CO)n1`, for which the cytotoxicity at 10 µM is -7.76%.

In the case of `FC(F)(F)c1cccc(CN2CCOC[C@H](Oc3cccnc3)C2)c1`, the cytotoxicity at 10 µM stood at 7.74%. To `CCc1nc2c(NCC3COc4c(cccc4OC)C3)ncnc2o1` (stereo unspecified) belongs -0.164%.

For the compound `COc1ccccc1CC(C)CC(=O)NS(=O)(=O)C(C)C` (stereo unspecified), the cytotoxicity at 10 µM came to 4.56%.

Regarding `CC(=O)c1ccc(S(=O)(=O)Nc2cnn(C3CCOCC3)c2)cc1`, the cytotoxicity at 10 µM is -2.25%. Take `O=C(c1ccc[nH]1)N1CCc2nnc(Cn3cccn3)n2CC1`: the cytotoxicity at 10 µM stood at 5.62%. To `CC(c1ccc(S(C)(=O)=O)cc1)N(C)C(=O)c1ccccc1I` (stereo unspecified) belongs 11.1%; to `CSCC(C)(O)CNC(=O)c1cc(Br)ccc1Cl` (stereo unspecified), -25.1%; to `Cc1ccc(CNC(=O)CN(CCC(N)=O)c2ccc(F)cc2)cc1`, -2.62%. Then `O=C(CN(Cc1ccco1)C1CC1)Nc1ccc(Br)cn1`, with -2.65%. To `OC1(CN2CCOC(Cn3cccn3)C2)CCCCC1` (stereo unspecified) belongs -6.11%.
